The values that follow come from ChEMBL document CHEMBL4665801, “Pyrazole-Based Lactate Dehydrogenase Inhibitors with Optimized Cell Activity and Pharmacokinetic Properties” (J Med Chem, 2020).

The source made the active and inactive calls.

For data set [1], the target named is T1, L-lactate dehydrogenase A chain (Homo sapiens, UniProt P00338). Briefly: Inhibition of recombinant human LDHA using sodium pyruvate as substrate preincubated for 5 mins followed by diaphorase/resazurin addition and measured after 20 mins by fluorescence based assay.
The nature of data set [2]: Cmax in CD-1 mouse at 50 mg/kg, po and measured up to 24 hrs by LC/MS-MS analysis. On the set-up: route oral, dose 50 mg/kg, time <=24. It is filed as ADME, organism-based. The note with it: in vivo. Summed up:
(§1)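 Male CD1 mice, about 6–8 weeks old and 20–30 g, were dosed PO at 40 or 50 mg/kg in 0.1 M NaOH in PBS, pH 7–8.5, prepared the same day. Three mice per cohort. Dorsal metatarsal vein blood was collected into heparin at 15, 30 min and 1, 2, 4, 8, 12, 24 h. Plasma was spun at 4 °C, frozen at –75 °C and quantified by LC–MS/MS.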

Data set [3] in a line: Volume of distribution at steady state in CD-1 mouse at 10 mg/kg, iv and measured up to 24 hrs by LC/MS-MS analysis. The note with it: in vivo. It is filed as ADME, organism-based. Summed up:
(§2)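 Male CD1 mice, about 6–8 weeks old and 20–30 g, received 10 mg/kg IV in 0.1 M NaOH in PBS adjusted to pH 7–8.5, made fresh on the day of dosing. Three mice per cohort. Blood was taken from the dorsal metatarsal vein at 5, 15, 30 min and 1, 2, 4, 8, 12, 24 h into heparin tubes. Plasma was spun at 4 °C, stored at –75 °C and analysed by LC–MS/MS. For IV dosing Cmax = C0.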

A short description of data set [4]: AUClast in CD-1 mouse at 50 mg/kg, po and measured up to 24 hrs by LC/MS-MS analysis. Set-up: route oral, dose 50 mg/kg, time <=24. The note with it: in vivo. It counts as ADME, organism-based. Summed up:
as §1

The species named for another data set is Sus scrofa. As to the kind of experiment: Inhibition of porcine heart MDH using malic acid as substrate preincubated for 10 mins followed by substrate addition and measured after 5 mins by resazurin based fluorescence based assay. To be noted: time 15.0 min.
Data set [5] in a line: Terminal half life in CD-1 mouse at 50 mg/kg, po and measured up to 24 hrs by LC/MS-MS analysis. It is filed as ADME, organism-based. The note with it: in vivo. Summed up: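 Male CD1 mice, about 6–8 weeks old and 20–30 g, were dosed PO at 40 or 50 mg/kg in 0.1 M NaOH in PBS, pH 7–8.5, prepared the same day. Three mice per cohort. Plasma was spun at 4 °C, frozen at –75 °C and quantified by LC–MS/MS.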

Data set [6] is described as follows: Terminal half life in CD-1 mouse at 10 mg/kg, iv and measured up to 24 hrs by LC/MS-MS analysis. It counts as ADME, organism-based. To be noted: in vivo. Summed up: as §2
Data set [7] in a line: AUClast in CD-1 mouse at 10 mg/kg, iv and measured up to 24 hrs by LC/MS-MS analysis. It counts as ADME, organism-based. Set-up: route intravenous, dose 10 mg/kg, time <=24. The note with it: in vivo. Summed up:
as §2

The next data set relates to A673. Briefly: Cytotoxicity against human A673 cells assessed as reduction in cell viability after 48 hrs by CellTiter-Glo assay. It counts as functional, cell-based. To be noted: A673, 48 h.
The target of data set [8] is L-lactate dehydrogenase B chain (Homo sapiens) (UniProt P07195). Briefly: Inhibition of recombinant human LDHB using sodium pyruvate as substrate preincubated for 5 mins followed by diaphorase/resazurin addition and measured after 20 mins by fluorescence based assay.
A short description of data set [9]: Oral bioavailability in CD-1 mouse at 50 mg/kg and measured up to 24 hrs by LC/MS-MS analysis. It counts as ADME, organism-based. To be noted: in vivo. Summed up: as §1
Data set [10] relates to Mus musculus. As to the kind of experiment: In vivo inhibition of LDH in human A673 cells xenografted athymic nude CrTac:NCr-Foxn1nu mouse assessed as reduction in tumor LDH activity at 50 mg/kg, iv after 1 hr by NADH-based UV-VIS spectrometric method relative to control. It is filed as functional, organism-based. Summed up:
(§3)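 Female athymic nude mice carried SQ A673 flank xenografts (2 million cells) and received a single IV dose of 50 mg/kg in PBS-based vehicle. Four mice per time point were sacrificed at 1, 3, 6 and 24 h. Frozen tumor (10–50 mg) was pulverized and lysed in PBS pH 7.4 with 0.1% Triton X-100 on ice for 1 h. Cleared lysate (10–20 μg) was assayed with 10 mM pyruvate and 0.3 mM final NADH, reading NADH oxidation at 340 nm at 37 °C.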

For data set [11], the target named is T1, L-lactate dehydrogenase A chain. Briefly: Inhibition of LDHA in human MIA PaCa-2 cells assessed as decrease in lactate production incubated for 2 hrs by lactate oxidase-coupled fluorescence based assay. It is filed as cell-based.
Data set [12] shares this target. As to the kind of experiment: Inhibition of GS[HiBiT]GS-tagged LDHA (unknown origin) expressed in HEK-293T cells measured after 1 hr by […]. It counts as cell-based. Summed up: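 HEK293T cells were transiently transfected for 24 h with CMV-driven LDHA carrying a C-terminal GS[HiBiT]GS tag, then reseeded at 2500 cells/well in DPBS with Ca/Mg and 1 g/L glucose. […] Cells were lysed with NP40, and 11S (100 nM final) plus furimazine was added.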

Data set [13] deals with Mus musculus. As to the kind of experiment: In vivo inhibition of LDH in human A673 cells xenografted athymic nude CrTac:NCr-Foxn1nu mouse assessed as reduction in tumor LDH activity at 50 mg/kg, iv after 6 hrs by UV-VIS spectrometric method relative to control. It is filed as functional. Summed up:
as §3

The test system of another data set is MIA PaCa-2. As to the kind of experiment: Cytotoxicity against human MIA PaCa-2 cells assessed as reduction in cell viability after 48 hrs by CellTiter-Glo assay. It counts as functional, cell-based. The note with it: MIA PaCa-2, 48 h.
Data set [14] deals with T1, L-lactate dehydrogenase A chain. As to the kind of experiment: Inhibition of LDHA in human A673 cells assessed as decrease in lactate production incubated for 2 hrs by lactate oxidase-coupled fluorescence based assay. It is filed as cell-based.
The nature of data set [15]: Cmax in CD-1 mouse at 10 mg/kg, iv and measured up to 24 hrs by LC/MS-MS analysis. It is filed as ADME, organism-based. On the set-up: route intravenous, dose 10 mg/kg, time <=24. To be noted: in vivo. Summed up:
as §2

The target in data set [16] is T1, L-lactate dehydrogenase A chain. Briefly: Binding affinity to human His-tagged LDHA by SPR analysis. Summed up: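 SPR on a Mass-1 instrument gave K_D and k_off. Residence time τ was calculated as 1/k_off (s⁻¹).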
Data set [17] is described as follows: In vivo inhibition of LDH in human A673 cells xenografted athymic nude CrTac:NCr-Foxn1nu mouse assessed as tumor residual LDH activity at 50 mg/kg, iv after 1 hr by UV-VIS spectrometric method relative to control. It counts as functional. Summed up: as §3

L-lactate dehydrogenase B chain (Homo sapiens), sequence (P07195 2-334 limits assumed): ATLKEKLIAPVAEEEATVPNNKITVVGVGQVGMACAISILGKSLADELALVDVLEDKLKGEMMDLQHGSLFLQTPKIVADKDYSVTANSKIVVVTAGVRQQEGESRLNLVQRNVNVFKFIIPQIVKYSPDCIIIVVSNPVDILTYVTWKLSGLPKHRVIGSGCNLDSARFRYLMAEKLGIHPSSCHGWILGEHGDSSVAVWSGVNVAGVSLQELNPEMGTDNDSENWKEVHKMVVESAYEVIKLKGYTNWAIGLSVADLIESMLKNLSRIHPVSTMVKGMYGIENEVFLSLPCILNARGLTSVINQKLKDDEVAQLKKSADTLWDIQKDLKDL

Consider `Cc1cnc(C#Cc2cc(-c3nn(-c4nc(C(=O)O)cs4)c(CC4CC4)c3Cc3ccc(S(N)(=O)=O)c(F)c3)ccc2F)s1`, for which the IC50 in data set [1] was 52 nM; in the data set on A673, 803 nM; in data set [11] it was 1600 nM; in [12], 170 nM; in the data set with MIA PaCa-2, 909 nM; in data set [14] it was 1320 nM. In addition, the values for the Cmax in data set [2] and in data set [15] were 2030 ng/mL and 3320 ng/mL, respectively. Besides, in [3], the Vdss was 17.9 L/kg. Moreover, the AUClast in data set [4] amounted to 2650 ng·h/mL; in data set [7], 1360 ng·h/mL. Besides, in the data set filed under Sus scrofa, the inhibition entry is “inactive”. The “beta t1/2” value in data set [5] amounted to 3.54 h; in [6], 4.9 h. For the same molecule, the inhibition entry (in [8]; in the data set with Mus musculus [10]; in the data set with Mus musculus [13]) was “Active” each time. The F in [9] is reported as 39%.

Regarding `NS(=O)(=O)c1ccc(Cc2c(-c3ccc(F)c(C#CCC4CCCC4)c3)nn(-c3nc(C(=O)O)cs3)c2CC2CC2)cc1F`, the IC50 was 202 nM in data set [1]; 939 nM in the data set with A673; 424 nM in data set [11]; 178 nM in data set [12]; 848 nM in the data set on MIA PaCa-2; 487 nM in data set [14]. Moreover, the inhibition result in the data set filed under Sus scrofa was “inactive”. For the same molecule, the inhibition result in [8] was “Active”. In addition, in [16], the Kd was determined as 0.123 nM.

Regarding `NS(=O)(=O)c1ccc(Cc2c(-c3ccc(F)c(C#CC4CCCC4)c3)nn(-c3nc(C(=O)O)cs3)c2CC2CC2)cc1F`, the IC50 came to 22 nM in [1]; 100 nM with A673; 333 nM in data set [11]; 112 nM in [12]; 314 nM in the data set on MIA PaCa-2; 509 nM in data set [14]. In addition, the inhibition entry in the data set filed under Sus scrofa was “inactive”. Besides, the inhibition result in [8] was “Active”. Besides, binding in data set [16] was characterised by a dissociation constant (Kd) of 0.0193 nM.

Consider `NS(=O)(=O)c1ccc(Cc2c(-c3cccc(C#Cc4ccc(C5CC5)s4)c3)nn(-c3nc(C(=O)O)cs3)c2CC2CC2)cc1F`, for which the IC50 in data set [1] was determined as 201 nM; with A673 it was 332 nM; in [11], 434 nM; in data set [12] it was 183 nM; with MIA PaCa-2, 342 nM; in data set [14], 403 nM. The Activity in data set [17] is on record as less than 40%. Moreover, the inhibition result in the data set listed under Sus scrofa was “inactive”. Also, the inhibition result (in [8]; in the data set with Mus musculus [10]; with Mus musculus [13]) was “Active” each time.

Regarding `CCCC#Cc1cc(-c2nn(-c3nc(C(=O)O)cs3)c(CC3CC3)c2Cc2ccc(S(N)(=O)=O)c(F)c2)ccc1F`, the IC50 in data set [1] was 24 nM; in the data set with A673, 833 nM; in [11], 361 nM; in data set [12] it was 106 nM; with MIA PaCa-2, 746 nM; in data set [14], 420 nM. Besides, the inhibition entry in the data set filed under Sus scrofa is “inactive”. The inhibition entry (in data set [8]; in the data set with Mus musculus [10]; in the data set with Mus musculus [13]) was “Active” in each case.

For `NS(=O)(=O)c1ccc(Cc2c(-c3ccc(F)c(/C=C/C4CCCC4)c3)nn(-c3nc(C(=O)O)cs3)c2CC2CC2)cc1F`, the IC50 stood at 74 nM in data set [1]; 488 nM in the data set with A673; 149 nM in [11]; 108 nM in data set [12]; 454 nM in the data set with MIA PaCa-2; 371 nM in [14]. The Cmax is 1200 ng/mL in data set [2] and 6440 ng/mL in data set [15]. In data set [3], this molecule showed a Vdss of 13.3 L/kg. Further, the values for the AUClast in [4] and in [7] were 9220 ng·h/mL and 2810 ng·h/mL, respectively. In addition, in the data set listed under Sus scrofa, the inhibition entry is “inactive”. In addition, the “beta t1/2” value in [5] turned out to be 3.1 h; in [6], 5.5 h. The inhibition result (in data set [8]; with Mus musculus [10]; with Mus musculus [13]) was “Active” in each case. For the same molecule, the F in data set [9] is on record as 83%.

On to `C/C=C/c1cc(-c2nn(-c3nc(C(=O)O)cs3)c(CC3CC3)c2Cc2ccc(S(N)(=O)=O)c(F)c2)ccc1F`, for which the half-inhibitory concentration (IC50) is 11 nM in data set [1]; 614 nM with A673; 321 nM in data set [11]; 126 nM in data set [12]; 528 nM in the data set with MIA PaCa-2; 405 nM in data set [14]. The inhibition entry in the data set filed under Sus scrofa is “inactive”. Further, the inhibition result (in data set [8]; with Mus musculus [10]; in the data set on Mus musculus [13]) was “Active” in each case.

With `Cc1ccc(C#Cc2cc(-c3nn(-c4nc(C(=O)O)cs4)c(CCC4CC4)c3Cc3ccc(S(N)(=O)=O)c(F)c3)ccc2F)s1`, the concentration for half-maximal inhibition (IC50) in data set [1] is 202 nM; with A673 it was 218 nM; in [11] it was 197 nM; in data set [12], 200 nM; in the data set on MIA PaCa-2, 226 nM; in data set [14], 390 nM. Besides, the Cmax in data set [2] is 4730 ng/mL; in data set [15], 35300 ng/mL. In [3], this molecule had a distribution volume (Vdss) of 2.5 L/kg. The values for the AUClast in [4] and in data set [7] were 12240 ng·h/mL and 6650 ng·h/mL, respectively. The inhibition result in the data set listed under Sus scrofa is “inactive”. The “beta t1/2” value in [5] was 3.2 h; in [6], 6.5 h. The inhibition entry (in data set [8]; with Mus musculus [10]; with Mus musculus [13]) was “Active” in each case. This molecule also displayed a F in [9] of 37%.
